From publication PMC10975593 (ACS Omega, 2024)
Like-named read-outs stand apart in the source and are kept apart here.

Assays:
PI3Kγ enzyme = PI3Kγ enzyme (Homo sapiens, UniProt P48736); assay: Adapta universal kinase assay, anti-PI3Kγ activity; format: biochemical
Procedure, shortened: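 Adapta ADP-detection TR-FRET immunoassay with test compound at 100 μM. The kinase reaction runs 60 min. It is then stopped by a detection solution of EDTA, europium-labelled anti-ADP antibody and Alexa Fluor 647-labelled ADP tracer. ADP formed displaces the tracer and lowers the TR-FRET signal. ADP formation is calculated from the emission ratio.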

A549 cancer cell line = assay: MTT assay; format: cell-based; conditions: Homo sapiens, A549, 72 h
Procedure, shortened: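 A549 in DMEM and MCF-7 in RPMI, each with 10% heat-inactivated FBS, 1% penicillin/streptomycin and 2 mmol/L glutamine at 37 °C, 5% CO2. Seeded at 2000 (A549) or 10,000 (MCF-7) cells/well and attached 24 h. Then 72 h with test compound at varying concentrations. MTT (5 mg/mL stock) added for 4 h at 37 °C, formazan dissolved in DMSO, absorbance read at 450/540 nm. Triplicates in three separate experiments.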

Escherichia coli = assay: Disc diffusion antimicrobial test; format: cell-based; conditions: Escherichia coli, 24 h, read-out: zone of inhibition (diameter of inhibition)
Procedure, shortened: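 Disc diffusion on nutrient agar, test compound at 100 μg/mL with DMSO as solvent. Plates incubated at 37 °C for 24 h after inoculation, then zone of inhibition measured and compared with standards. Controls were DMSO, amoxicillin, ciprofloxacin and tetracycline.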

MDA-MB-468 = assay: NCI 60-cell line screen; format: cell-based, human
SF-268 = assay: NCI 60-cell line screen; format: cell-based, human
Procedure, shortened: (§1)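 Test compounds were submitted to the National Cancer Institute and run under NCI's standard 60-cell-line protocols. Read-outs were taken from percent-growth versus log-concentration curves.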

SNB-19 = assay: NCI 60-cell line screen; format: cell-based, human
Procedure, shortened: as §1

SNB-75 = assay: NCI 60-cell line screen; format: cell-based, human
Procedure, shortened: as §1

HCT-15 = assay: NCI 60-cell line screen; format: cell-based, human
KM12 = assay: NCI 60-cell line screen; format: cell-based, human
K-562 = assay: NCI 60-cell line screen; format: cell-based, human
MALME-3M = assay: NCI 60-cell line screen; format: cell-based, human
SK-MEL-2 = assay: NCI 60-cell line screen; format: cell-based, human
Procedure, shortened: as §1

HOP-62 = assay: NCI 60-cell line screen; format: cell-based, human
HOP-92 = assay: NCI 60-cell line screen; format: cell-based, human
NCI-H23 = assay: NCI 60-cell line screen; format: cell-based, human
NCI-H322M = assay: NCI 60-cell line screen; format: cell-based, human
OVCAR-3 = assay: NCI 60-cell line screen; format: cell-based, human
OVCAR-4 = assay: NCI 60-cell line screen; format: cell-based, human
DU-145 = assay: NCI 60-cell line screen; format: cell-based, human
A498 = assay: NCI 60-cell line screen; format: cell-based, human
SN12C = assay: NCI 60-cell line screen; format: cell-based, human
Procedure, shortened: as §1

TK-10 = assay: NCI 60-cell line screen; format: cell-based, human
Procedure, shortened: as §1

HL-60(TB) = assay: cells; conditions: Homo sapiens

PI3Kγ enzyme, sequence (P48736 whole entry): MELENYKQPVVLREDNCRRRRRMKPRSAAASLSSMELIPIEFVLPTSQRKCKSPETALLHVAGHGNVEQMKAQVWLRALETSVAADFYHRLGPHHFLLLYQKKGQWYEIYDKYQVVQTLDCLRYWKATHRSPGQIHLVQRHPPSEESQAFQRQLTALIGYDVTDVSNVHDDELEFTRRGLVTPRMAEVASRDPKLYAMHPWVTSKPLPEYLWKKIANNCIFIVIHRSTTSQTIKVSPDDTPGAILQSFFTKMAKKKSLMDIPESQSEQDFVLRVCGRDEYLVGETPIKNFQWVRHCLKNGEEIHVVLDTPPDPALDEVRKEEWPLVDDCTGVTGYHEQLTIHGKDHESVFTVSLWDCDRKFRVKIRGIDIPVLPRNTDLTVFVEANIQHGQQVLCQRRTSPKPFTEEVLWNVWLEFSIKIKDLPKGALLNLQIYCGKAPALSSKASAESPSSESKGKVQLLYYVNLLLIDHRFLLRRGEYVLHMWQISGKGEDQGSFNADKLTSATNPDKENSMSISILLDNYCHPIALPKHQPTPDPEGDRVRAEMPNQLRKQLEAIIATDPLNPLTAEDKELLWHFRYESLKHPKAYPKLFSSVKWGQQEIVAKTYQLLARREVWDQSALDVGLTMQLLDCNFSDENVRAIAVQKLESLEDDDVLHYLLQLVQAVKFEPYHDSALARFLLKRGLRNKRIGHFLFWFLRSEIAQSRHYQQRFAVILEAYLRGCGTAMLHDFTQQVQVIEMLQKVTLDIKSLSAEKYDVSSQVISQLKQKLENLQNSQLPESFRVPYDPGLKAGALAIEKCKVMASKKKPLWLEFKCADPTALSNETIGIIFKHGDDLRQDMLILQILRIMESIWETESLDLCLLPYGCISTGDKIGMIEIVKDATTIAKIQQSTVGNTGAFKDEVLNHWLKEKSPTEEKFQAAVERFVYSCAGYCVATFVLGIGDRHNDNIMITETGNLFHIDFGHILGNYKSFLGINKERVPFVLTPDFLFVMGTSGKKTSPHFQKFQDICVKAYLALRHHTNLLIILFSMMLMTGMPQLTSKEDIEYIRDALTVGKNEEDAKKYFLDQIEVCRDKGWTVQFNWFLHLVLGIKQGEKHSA

Compound: O=C(CNc1ccc([N+](=O)[O-])cc1)Nc1nc2ccccc2s1 [OMS5, N-(1,3-benzothiazol-2-yl)-2-(4-nitroanilino)acetamide]
- inhibition at 100 µM (PI3Kγ enzyme; read-out: % of inhibition (mean) against PI3Kγ enzyme): 0%
- inhibition at 100 µM (PI3Kγ enzyme; read-out: % of inhibition against PI3Kγ enzyme, point 1): 0%
- inhibition at 100 µM (PI3Kγ enzyme; read-out: % of inhibition against PI3Kγ enzyme, point 2): 0%
- IC50 (A549 cancer cell line): 61 µM
- inhibition at 100 µM (A549 cancer cell line; read-out: experimental % of inhibition on A549 cancer cell line): 64.2%
- zone of inhibition at 100 µg/mL (Escherichia coli): 0 mm
- GI50 (MDA-MB-468; Homo sapiens, MDA-MB-468): 400 nM
- IC50 (MDA-MB-468; Homo sapiens, MDA-MB-468): 1800 nM
- CC50 (MDA-MB-468; Homo sapiens, MDA-MB-468, read-out: LC50): 5.3 µM
- TGI (MDA-MB-468; MDA-MB-468, breast cancer): 1.8 µM
- GI50 (SF-268; Homo sapiens, SF-268): 1300 nM
- IC50 (SF-268; Homo sapiens, SF-268): 3.5 µM
- CC50 (SF-268; Homo sapiens, SF-268, read-out: LC50): 51.3 µM
- TGI (SF-268; SF-268, CNS cancer): 6.6 µM
- GI50 (SNB-19; Homo sapiens, SNB-19): 1000 nM
- IC50 (SNB-19; Homo sapiens, SNB-19): 2600 nM
- CC50 (SNB-19; Homo sapiens, SNB-19, read-out: LC50): 95.5 µM
- TGI (SNB-19; SNB-19, CNS cancer): 10 µM
- GI50 (SNB-75; Homo sapiens, SNB-75): 1400 nM
- IC50 (SNB-75; Homo sapiens, SNB-75): 3000 nM
- CC50 (SNB-75; Homo sapiens, SNB-75, read-out: LC50): 5.9 µM
- TGI (SNB-75; SNB-75, CNS cancer): 2.9 µM
- TGI (HCT-15; HCT-15, colon cancer): 3.7 µM
- GI50 (HCT-15; Homo sapiens, HCT-15): 500 nM
- IC50 (HCT-15; Homo sapiens, HCT-15): 700 nM
- CC50 (HCT-15; Homo sapiens, HCT-15, read-out: LC50): 28.8 µM
- GI50 (KM12; Homo sapiens, KM12): 1200 nM
- IC50 (KM12; Homo sapiens, KM12): 2500 nM
- CC50 (KM12; Homo sapiens, KM12, read-out: LC50): 52.5 µM
- TGI (KM12; KM12, colon cancer): 12 µM
- GI50 (K-562; Homo sapiens, K562): 500 nM
- IC50 (K-562; Homo sapiens, K562): 600 nM
- CC50 (K-562; Homo sapiens, K562, read-out: LC50): > 100 µM
- TGI (K-562; K-562, leukemia): 100 µM
- GI50 (MALME-3M; Homo sapiens, Malme-3M): 1100 nM
- IC50 (MALME-3M; Homo sapiens, Malme-3M): 2100 nM
- CC50 (MALME-3M; Homo sapiens, Malme-3M, read-out: LC50): 5 µM
- TGI (MALME-3M; MALME-3M, melanoma): 2.3 µM
- GI50 (SK-MEL-2; Homo sapiens, SK-MEL-2): 1300 nM
- IC50 (SK-MEL-2; Homo sapiens, SK-MEL-2): 3000 nM
- CC50 (SK-MEL-2; Homo sapiens, SK-MEL-2, read-out: LC50): 6.3 µM
- TGI (SK-MEL-2; SK-MEL-2, melanoma): 2.8 µM
- TGI (HOP-62; HOP-62, non-small cell lung cancer): 4.9 µM
- GI50 (HOP-62; Homo sapiens, HOP-62): 1200 nM
- IC50 (HOP-62; Homo sapiens, HOP-62): 3000 nM
- CC50 (HOP-62; Homo sapiens, HOP-62, read-out: LC50): 25.1 µM
- TGI (HOP-92; HOP-92, non-small cell lung cancer): 10 µM
- GI50 (HOP-92; Homo sapiens, HOP-92): 2300 nM
- IC50 (HOP-92; Homo sapiens, HOP-92): 12 µM
- CC50 (HOP-92; Homo sapiens, HOP-92, read-out: LC50): 63.1 µM
- GI50 (NCI-H23; Homo sapiens, NCI-H23): 1000 nM
- IC50 (NCI-H23; Homo sapiens, NCI-H23): 2100 nM
- CC50 (NCI-H23; Homo sapiens, NCI-H23, read-out: LC50): 7.8 µM
- TGI (NCI-H23; NCI-H23, non-small cell lung cancer): 2.8 µM
- GI50 (NCI-H322M; Homo sapiens): 1100 nM
- IC50 (NCI-H322M; Homo sapiens): 2500 nM
- CC50 (NCI-H322M; Homo sapiens, read-out: LC50): 28.8 µM
- TGI (NCI-H322M; non-small cell lung cancer): 4.1 µM
- GI50 (OVCAR-3; Homo sapiens, OVCAR-3): 1900 nM
- IC50 (OVCAR-3; Homo sapiens, OVCAR-3): 4 µM
- CC50 (OVCAR-3; Homo sapiens, OVCAR-3, read-out: LC50): > 100 µM
- TGI (OVCAR-3; OVCAR-3, ovarian cancer): 9.1 µM
- GI50 (OVCAR-4; Homo sapiens, OVCAR-4): 1000 nM
- IC50 (OVCAR-4; Homo sapiens, OVCAR-4): 3000 nM
- CC50 (OVCAR-4; Homo sapiens, OVCAR-4, read-out: LC50): 40.7 µM
- TGI (OVCAR-4; OVCAR-4, ovarian cancer): 5.1 µM
- TGI (DU-145; DU-145, prostate cancer): 12 µM
- GI50 (DU-145; Homo sapiens, DU-145): 800 nM
- IC50 (DU-145; Homo sapiens, DU-145): 1800 nM
- CC50 (DU-145; Homo sapiens, DU-145, read-out: LC50): 52.5 µM
- TGI (A498; A498, renal cancer): 6.5 µM
- GI50 (A498; Homo sapiens, A498): 1400 nM
- IC50 (A498; Homo sapiens, A498): 7.2 µM
- CC50 (A498; Homo sapiens, A498, read-out: LC50): 28.8 µM
- GI50 (SN12C; Homo sapiens): 600 nM
- IC50 (SN12C; Homo sapiens): 1500 nM
- CC50 (SN12C; Homo sapiens, read-out: LC50): 57.5 µM
- TGI (SN12C; renal cancer): 4.9 µM
- GI50 (TK-10; Homo sapiens, TK-10): 1500 nM
- IC50 (TK-10; Homo sapiens, TK-10): 10 µM
- CC50 (TK-10; Homo sapiens, TK-10, read-out: LC50): > 100 µM
- TGI (TK-10; TK-10, renal cancer): 15 µM
- GI50 (HL-60(TB); HL-60): 800 nM
- IC50 (HL-60(TB); HL-60): 2500 nM
- CC50 (HL-60(TB); HL-60, read-out: LC50): > 100 µM
